Assays:
[1] = melting temperature; fluorescence melt of hairpins on a sequencing array, two-state fit, raised by 9.35 °C to match UV melts; settings: sodium 0.088 M
How it was run: (§1)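 Folding enthalpy and melting temperature were estimated with bootstrapped two-state fits and combined across four replicates by inverse-variance weighting, with fitted temperatures raised by 9.35 °C to match UV melts. The data were Cy3 fluorescence of library hairpins, with annealed Cy3 and quencher oligos, on a sequenced MiSeq flow cell in 50 mM Na-HEPES pH 8.0, 25 mM NaCl, imaged in 2.5 °C steps up to 60 °C and normalised to pre-quench Cy3 and control constructs.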

[2] = folding enthalpy; higher = less favourable; fluorescence melt of hairpins on a sequencing array, two-state fit; settings: sodium 0.088 M
How it was run: as §1

| Sequence | Tm [1] [°C] | folding enthalpy [2] [kcal/mol] |
| --- | --- | --- |
| GGCGTGGCGAAAGCCGCC (((..(((....)))))) | 66.7 | -16.4 |
| GGGGCAACGAAAGTTCCC (((..(((....)))))) | 47.4 | -25.5 |
| GTCGGCGAAAGCCCAGAC ((((((....)))..))) | 42.7 | -13.5 |
| GAAGGGCGAAAGCCTTTC (((.(((....))).))) | 49.4 | -17.9 |
| GCTCACGAAAGTGAGAGC ((((((....)))..))) | 59 | -13.7 |
| CGCGGACCGTCCGCG ((((((...)))))) | 68.9 | -29 |
| GCACAGCGAAAGCCTTGC (((..((....))..))) | 39 | -8.82 |
| GTTCTTGAAAAAGAAC ((((((....)))))) | 46.9 | -34.2 |
| GGTGGCGAAAGCCGTACC ((((((....)))..))) | 44.7 | -13.3 |
| GATCATAGGTATGATC ((((((....)))))) | 49.1 | -40.5 |
| GATCTCCTCTGAGATC ((((((....)))))) | 51.8 | -31.3 |
| GGGCCTCGAAAGAGACCC (((.(((....))).))) | 56 | -43 |
| CGGAACGGAAACGTGCCG (((.(((....))).))) | 56 | -44.3 |
| GTAATGCGAAAGCAATAC (((.(((....))).))) | 44.6 | -20 |
| GCCCCAGGAAACTAGGGC ((((.((....)).)))) | 46.4 | -29.1 |
| GCGTTCGGAAACGGACGC ((((.((....)).)))) | 64 | -40.2 |
| GTCATTGGAAACAACGAC (((.(((....))).))) | 35.5 | -20.9 |
| GGACGGGGAAACTCGTCC (((((.(....).))))) | 58 | -41 |
| GATCCAGCCATGGATC ((((((....)))))) | 58.7 | -38.8 |
| GTAGAAGGAAACTTCTGC (.(((((....))))).) | 39 | -23.1 |
| GTCCGCGAAAGCGGAGAC ((((((....)))..))) | 56.8 | -7 |
| GCATGTCGAAAGACGTGC (((.(((....))).))) | 65.6 | -36.8 |
| GCTAAACGAAAGTTAGC (((.(((....)))))) | 48.3 | -26.6 |

| Sequence | Tm [1] [°C] | folding enthalpy [2] [kcal/mol] |
| --- | --- | --- |
| GATCGTCGCACGATC ((((((...)))))) | 58.2 | -37.9 |
| GATCTAGACTTAGATC ((((((....)))))) | 47 | -39.3 |
| CGTATACGGAAACGTACG (((..(((....)))))) | 33 | -27.7 |
| GATCATAAGAATGATC ((((((....)))))) | 40.1 | -27.7 |
| GGGGAGGGAAACTTCCCC (((((.(....).))))) | 50.9 | -33 |
| GGTTTCGAAAGAAGTACC ((((((....)))..))) | 29.8 | -12.7 |
| GCTCTCGAAAGAGACAGC ((((((....)))..))) | 35.9 | -17.8 |
| GCTTCGGCGAAAGCCAGC (((..(((....)))))) | 40.2 | -10.3 |
| GATCGTTTAGACGATC ((((((....)))))) | 55.6 | -38.2 |
| GAAACCCGAAAGGGGTTC (((.(((....))).))) | 59.2 | -29 |
| GGTTGGGGAAACTCAACC (((((.(....).))))) | 51.1 | -38.4 |
| GTATCCGGAAACGAATAC ((((.((....)).)))) | 33.5 | -26.5 |
| GTGGAACGAAAGTTTCAC (((.(((....))).))) | 53.2 | -42.7 |
| GTGGATTCGAAAGAACAC (((..(((....)))))) | 32 | -17.4 |
| GAAGGCGAAAGCCAATTC ((((((....)))..))) | 39.5 | -11.2 |
| GGTTAGGGAAACCCAACC ((((.((....)).)))) | 41 | -28.6 |
| GCAGTCGAAAGACTTGC ((((((....))).))) | 50.4 | -22.6 |
| GTTATGGGAAACCACAAC (((.(((....))).))) | 29.2 | -14.9 |
| GCTTTCGAAAGAAAAAGC ((((((....)))..))) | 36 | -26.6 |
| GAAGCTGGAAACAGCTTC (((((((....))))))) | 62.7 | -40.9 |
| GATCAGTTCCCTGATC ((((((....)))))) | 49.7 | -32 |
| AGGTGGAAACACCT (((((....))))) | 52.6 | -19.2 |
| GGACAGAAATGTCC (((((....))))) | 53.2 | -25.9 |

| Sequence | Tm [1] [°C] | folding enthalpy [2] [kcal/mol] |
| --- | --- | --- |
| GGTACACGAAAGTGCACC (((.(((....))).))) | 52.3 | -33.9 |
| CGATCGCGGAAACGCTCG (((..(((....)))))) | 36.8 | -15.4 |
| GATCCTCTTAAGGATC ((((((....)))))) | 52.9 | -42.5 |
| GGTGGTGGAAACGCCACC (((((.(....).))))) | 63.5 | -35.4 |
| GCCACCGAAAGGTGTGGC ((((((....)))..))) | 58.2 | -17.5 |
| GATCTCTGAAGAGATC ((((((....)))))) | 54.2 | -35.2 |
| GGCCGTGGAAACGTGGCC ((((..(....)..)))) | 55.5 | -39.9 |
| GCGTTCGAAAGAAAGCGC ((((((....)))..))) | 53.2 | -29.4 |
| GTGTCCGAAAGGATTCAC ((((((....)))..))) | 35.3 | -16.3 |
| GACGGCGGAAACGCTGTC (((.(((....))).))) | 64.7 | -37.5 |
| GCACTTGGAAACAGGTGC ((((.((....)).)))) | 51.7 | -48.4 |
| GAAAACACGAAAGTGTTC (((..(((....)))))) | 35.9 | -11.9 |
| GCCGAAGGAAACTTCGAC (.(((((....))))).) | 41 | -19.8 |
| CGTCCGGAAACGGTGACG ((((((....)))..))) | 41 | -21.9 |
| GTGCCGCGAAAGCGCAC (((.(((....)))))) | 69 | -21.1 |
| GCTCGCGAAAGCGAAAGC ((((((....)))..))) | 54.3 | -14.4 |
| GGCGCTGGAAACGGTGCC (((.(.(....).).))) | 52.7 | -31.2 |
| GTGGTCGAAAGACAACAC ((((((....)))..))) | 46.8 | -18.7 |
| GATCTGGCCGCAGATC ((((((....)))))) | 52.3 | -36 |
| GACAGTGAAAACTGTC ((((((....)))))) | 56.4 | -28.6 |
| GTACGTGGAAACGCGTAC (((((.(....).))))) | 52.7 | -32.2 |
| GAACACGAAAGTGATTTC ((((((....)))..))) | 26.9 | -12.3 |
| GATCTGAATACAGATC ((((((....)))))) | 47.7 | -39.7 |

| Sequence | Tm [1] [°C] | folding enthalpy [2] [kcal/mol] |
| --- | --- | --- |
| GCACTCGCGAAAGCGTGC (((..(((....)))))) | 50.5 | -14.7 |
| GATCTCAAACGAGATC ((((((....)))))) | 50.2 | -41.4 |
| GCGTGGCGAAAGCATCGC (((..((....))..))) | 62.1 | -31.9 |
| GAGCGTGGAAACACACCC (.(.(((....))).).) | 25.4 | -18.9 |
| GGCTACCGAAAGGTTGCC (((.(((....))).))) | 63 | -35.5 |
| GTAAGGGAAACCTTAC ((((((....)))))) | 48 | -26.2 |
| GTGCGCGGAAACGTGCGC (.((.((....)).)).) | 59 | -25.9 |
| GTTAGCGAAAGCTGAAC ((((((....))).))) | 38.4 | -13.2 |
| GCGGTGCGAAAGCGCAGC ((.(.((....)).).)) | 64.1 | -23.4 |
| GAGCCGACGAAAGTCCTC (((..(((....)))))) | 27.9 | -8.43 |
| GACCTGGGAAACCGGGTC ((((.((....)).)))) | 57.1 | -44.8 |
| GATCTAGGAAACTAGGTC ((.((((....)))).)) | 38.6 | -34.3 |
| GAGTATGGAAACATACCC (.(((((....))))).) | 31.4 | -19.4 |
| GTGAACGAAAGTTTTCAC ((((((....)))..))) | 31.1 | -15.6 |
| GCATAGCGAAAGCTCGGC ((..(((....)))..)) | 36.5 | -16.2 |
| GTCCGCCGAAAGGCAGAC (((.(((....))).))) | 54.2 | -21.7 |
| GATCCACGTCTGGATC ((((((....)))))) | 49.5 | -38.3 |
| GCCAATGAAAATTGGC ((((((....)))))) | 59.9 | -30.7 |
| GCGGCCGAAAGGCGCCGC ((((((....)))..))) | 62.8 | -14.9 |
| GGATGCTCGAAAGAGTCC (((..(((....)))))) | 29.1 | -12.1 |
| GGTCTCGGAAACGAGGCC ((.((((....)))).)) | 62.2 | -39.3 |
| GCAGGTGGAAACACCCAC (..((((....))))..) | 32.1 | -10.6 |
| GAAGGTGAAAACCTTC ((((((....)))))) | 57.2 | -28.7 |

— the array DNA melting data of Ke et al. (doi:10.1101/2024.01.08.574731)
